Assay outcomes from PubChem.
Only some compounds are listed: those with a hit (about 3.1% of all), similar ones and a draw of the others.
GalR3 antag: human GalR3 antagonism; actives 0.44% (n = 360,000); inhibition, % at 3 µM; HEK293 GalR3-CNG cAMP membrane potential fluorescence; galR3 body fused to GalR1 C-terminus;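 active means inhibition above the screen-wide average plus 3 SD, cut at about 13% in these data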;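 further: forskolin and galanin both at EC90 stimulate the cells; cAMP rise reported by CNG channel membrane potential dye signal; 0% = forskolin plus galanin with DMSO and 100% = forskolin alone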
Target sequence (O60755 1-299 limits assumed): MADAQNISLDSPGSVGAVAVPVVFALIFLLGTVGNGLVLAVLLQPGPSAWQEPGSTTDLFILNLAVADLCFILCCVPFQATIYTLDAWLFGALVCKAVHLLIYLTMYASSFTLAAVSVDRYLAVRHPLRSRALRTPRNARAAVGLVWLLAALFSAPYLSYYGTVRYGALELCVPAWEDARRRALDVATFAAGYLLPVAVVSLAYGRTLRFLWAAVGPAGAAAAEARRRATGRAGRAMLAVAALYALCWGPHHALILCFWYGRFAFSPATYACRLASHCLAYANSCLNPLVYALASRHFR
GPR7 antagonist: antagonists of human GPR7 (neuropeptides B/W receptor 1) | P48145 | GPR7-expressing cells, fluorescence antagonist assay | inhibition, % at 4.4 µM | actives 1.1% (n = 290,000) | AID 1861; in the data active means inhibition above about 16%, passing the limit was not always enough;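 further: cells stimulated with the agonist NPW; 0% = agonist with vehicle and 100% = vehicle without agonist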
Target sequence (P48145 whole entry, looked up): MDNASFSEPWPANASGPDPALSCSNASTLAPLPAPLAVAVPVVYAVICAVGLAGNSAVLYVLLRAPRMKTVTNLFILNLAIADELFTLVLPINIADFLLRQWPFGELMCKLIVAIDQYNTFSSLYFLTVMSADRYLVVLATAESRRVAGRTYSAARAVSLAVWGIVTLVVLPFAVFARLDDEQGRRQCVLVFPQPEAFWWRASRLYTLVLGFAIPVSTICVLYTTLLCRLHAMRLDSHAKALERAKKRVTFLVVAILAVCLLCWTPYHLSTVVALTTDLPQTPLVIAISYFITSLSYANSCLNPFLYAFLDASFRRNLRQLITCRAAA
CHO parental Ca: signal in parental CHO cells, OX1R antagonist counter-screen; parental CHO-K1, ATP-induced calcium, Fluo-8 fluorescence; inhibition, % at 5.6 µM; actives 0.63% (n = 330,000); AID 463079;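 active means inhibition above that plate's mean sample inhibition plus 3 SD, cut at about 26% in these data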;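 further: 0% = ATP-challenged DMSO wells and 100% = DMSO wells without ATP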
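Material – parental CHO cells · Reagent – ATP stimulus · Compound – single nominal dose of 5.6 µM per compound · Detection – Fluo-8 fluorescence · Read-out basis – percent inhibition of calcium signal · Controls – ATP-challenged DMSO wells low, unchallenged DMSO wells high · Repeats – no replicates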
OX1R antag-1: OX1R (human) antagonism; O43613; OX1R-expressing cells, FRET antagonist read-out; inhibition, % at 6.6 µM; actives 1.8% (n = 330,000); AID 485270; in the data active means inhibition mostly above about 38%, no sharp cut-off; inactive means mostly below about 40%;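 further: 0% = agonist challenge alone and 100% = reference antagonist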
OX1R antag-2: blocks the human orexin 1 receptor; O43613; actives 0.43% (n = 330,000); AID 434989; CHO/OX1R cells, Fluo-8 calcium fluorescence, orexin A; inhibition, % at 5 µM;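 active means inhibition above its plate's threshold, mean inhibition of all tested compounds on the plate plus 3 SD, cut at about 37% in these data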;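 further: 0% = orexin A challenge wells and 100% = SB-334867-A antagonist wells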
OX1R HTRF conf: OX1R (human) antagonism, HTRF confirmed | shares compounds with OX1R antag-1 | OX1R-expressing cells, HTRF antagonist assay | inhibition, % at 6.6 µM | actives 49% (n = 1,800); in the data active means inhibition above about 55%;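 further: CHO cells expressing OX1R stimulated with orexin A at about EC80; 0% = agonist challenge alone and 100% = reference antagonist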
CHO-K1 HTRF: counter-screen for OX1R antagonists: effect in parental CHO-K1 cells; shares compounds with OX1R antag-1; HTRF counterscreen; inhibition, % at 6.6 µM; actives 48% (n = 1,800); in the data active means inhibition above about 17%;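 further: 0% = agonist challenge with vehicle and 100% = vehicle alone without agonist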
* marks the source's active call; other numbers are inactive results; nt = not tested or not shown.

SMILES | GalR3 antag | GPR7 antagonist | CHO parental Ca | OX1R antag-1 | OX1R antag-2 | OX1R HTRF conf | CHO-K1 HTRF
Cc1cc(N(C)C)ccc1N=Nc1ccc2ncccc2c1 | -2 | -13 | -32 | 83* | -3 | 75* | 10
Cc1ccnc(NC(=O)Cn2c(=O)oc3ccccc32)c1 | -4 | -14 | -1 | 16 | -4 | nt | nt
O=C(CSc1ncccc1-c1nc2ccccc2[nH]1)NCc1ccco1 | -4 | -4 | -10 | 11 | -9 | nt | nt
COc1cccc(C(=O)Nc2cccc(-c3nnc(-c4ccco4)o3)c2)c1 | -1 | -14 | -22 | 104* | -25 | 35 | 5
CC1CN(C(=O)/C=C/c2ccc([N+](=O)[O-])s2)CC(C)O1 (centres undefined) | -4 | -5 | -34 | 126* | -26 | 65* | 75*
O=C(O)CCC1C(=O)NC(=O)CC1c1ccccc1 (centres undefined) | -4 | nt | nt | nt | nt | nt | nt
O=S(=O)(c1ccccc1)N(CC1CO1)c1ccccc1 (centres undefined) | -4 | 7 | 8 | 22 | -5 | nt | nt
COc1ccc(-c2cc(C(F)F)n3ncc(C(=O)n4ccnc4C)c3n2)cc1 | 1 | -4 | -17 | 108* | -14 | 43 | 29*
O=C(CSc1nnc(Nc2ccccc2F)s1)NC(=O)CN1CCCC1=O | -3 | nt | -13 | -6 | -15 | nt | nt
CC(C)(C)Cc1c(-c2ccc(C#N)cc2)nc2c(Cl)cc(C(F)(F)F)cn12 | 0 | nt | nt | nt | nt | nt | nt
O=C(NCCc1ccccc1)C(=O)NCC1OCCCN1S(=O)(=O)c1cccs1 (centres undefined) | 0 | -17 | -22 | 24 | -7 | nt | nt
Cc1ccc2nsnc2c1S(=O)(=O)NCc1ccncc1 | 0 | -6 | -10 | 103* | -12 | 31 | 37*
O=C(OCC(=O)N1CCCC1)c1cc([N+](=O)[O-])ccc1Cl | -7 | 7 | -5 | 118* | -6 | 55 | 56*
CCOc1ccc(Oc2c(/C=N/NC(N)=O)c(C)nn2-c2ccccc2)cc1 | 7 | -9 | -13 | 9 | -3 | nt | nt
CCN=C1S/C(=C\c2ccc(O)c(OCC)c2)C(=O)N1CC | -4 | -32 | -29 | 24 | -42 | nt | nt
Cn1ccnc1COc1ccc(C=O)cc1 | -6 | -10 | -5 | 6 | -13 | nt | nt
COc1ccccc1C(=O)Nc1sc2c(c1C(N)=O)CCCC2 | -7 | -2 | -4 | 79* | -4 | 69* | 5
CCN(CC(=O)Nc1sc2c(c1C#N)CCCC2)Cc1nc2ccccc2c(=O)[nH]1 | 1 | -11 | -14 | 83* | 24 | 58* | 0
C/C(=C\C(=O)c1ccncc1)Nc1ccccc1O | -4 | 8 | 3 | 91* | 0 | 24 | 7
CCC[n+]1c2ccccc2cc2ccccc21 | -5 | 19 | -17 | 84* | -9 | 48 | 54*
CCOC(=O)c1c(C)nc2c3ccccc3ccn12 | -2 | -2 | -20 | 90* | 1 | 58* | -6
N#C/C(=C\c1c(Oc2ccccc2F)nc2ccccn2c1=O)C(=O)NC1CCS(=O)(=O)C1 (centres undefined) | -5 | -15 | -10 | 89* | -17 | 30 | 36*
COc1ccc(CCNC(=O)c2cc3c(=O)n4ccccc4nc3n(CC3CCCO3)c2=N)cc1OC (centres undefined) | -2 | 12 | -6 | 82* | -35 | 60* | 77*
CCOC(=O)N1CCN(S(=O)(=O)c2cccc3nsnc23)CC1 | 2 | -4 | -20 | 82* | -27 | 33 | 39*
CCCN1CCC(=NNc2ccc(S(N)(=O)=O)cc2[N+](=O)[O-])CC1 | -2 | -17 | -5 | 85* | 0 | 38 | 56*
SMILES | GalR3 antag | GPR7 antagonist | CHO parental Ca | OX1R antag-1 | OX1R antag-2 | OX1R HTRF conf | CHO-K1 HTRF
COc1ccc(N2CCN(CCCNC(=O)c3ccc(CS(=O)(=O)c4ccc(Cl)cc4)o3)CC2)cc1 | -7 | -13 | -14 | 6 | -26 | nt | nt
CC(=O)Nc1cccc(-c2nc3ccccc3[nH]2)c1 | -7 | -5 | 13 | 14 | -15 | nt | nt
COc1ccc(/C=C/C(=O)NC(=S)Nc2ccccc2)cc1OC | -9 | -7 | -4 | 2 | -16 | nt | nt
CCOC(=O)C1CCN(C(=O)CNC(=O)Cn2c(C)cc3ccccc3c2=O)CC1 | -6 | -8 | -12 | 11 | -16 | nt | nt
CCN1C(=O)c2ccc(C(=O)Nc3nccs3)cc2C1=O | -2 | -12 | -23 | 90* | -13 | 29 | 29*
CCOC(=O)CC(NS(=O)(=O)c1ccc(OC)c(C)c1)c1cccc([N+](=O)[O-])c1 (centres undefined) | -1 | 3 | -18 | 33 | -16 | nt | nt
COc1cc([N+](=O)[O-])c(C(=O)N2CCOCC2)c([N+](=O)[O-])c1 | 7 | -5 | -5 | 94* | 10 | 45 | 42*
CCN(CC(=O)Nc1ccccc1C(F)(F)F)C(=O)CCc1nc2ccccc2c(=O)[nH]1 | -5 | -7 | -9 | 82* | 13 | 46 | -1
Cc1ccc(NC(=O)n2ccc(-c3ccc(-n4ccnc4)cc3)n2)cc1 | -3 | 3 | nt | nt | nt | nt | nt
CC1(c2ccccc2)NC(=O)N(CC(=O)Nc2ccc3c(c2)CCC3)C1=O (centres undefined) | -6 | nt | -13 | 4 | -19 | nt | nt
COCC(=O)OCC(=O)Nc1ccc(Cl)cc1[N+](=O)[O-] | -5 | -2 | -3 | 99* | 4 | 28 | 50*
Nc1c([N+](=O)[O-])cnnc1-c1ccccc1 | -2 | -10 | -8 | 80* | 2 | 93* | 101*
Fc1ccccc1Cc1noc(CN2CCN(C/C=C/c3ccccc3)CC2)n1 | -2 | -15 | -12 | 11 | -11 | nt | nt
O=C(O)c1ccc2c3c(ncnc13)-c1ccccc1C2=O | nt | -9 | -6 | 186* | -3 | 58* | 98*
CC(=O)N1CCc2cc(N=NC3=C(O)CCCC3=O)ccc21 | 8 | -6 | -3 | 152* | -7 | 74* | 82*
O=C(Cn1cc(C(=O)C2CCCCC2)c2ccccc21)NCC1CCCO1 (centres undefined) | 2 | -11 | -24 | 17 | -21 | nt | nt
O=C(Nc1cccc(Cl)c1)c1cc(N=Nc2ccc([N+](=O)[O-])cc2Cl)ccc1O | -9 | 4 | 14 | 77* | 21 | 57* | 23*
COc1ccc(CCn2c(=N)c(C(=O)N3CCN(C)CC3)cc3c(=O)n4ccccc4nc32)cc1 | -4 | -11 | -21 | 105* | -27 | 38 | 51*
Cn1c(=O)n(C)c2cc(/C=C3/SC(=O)N(CC(=O)N4CCOCC4)C3=O)ccc21 | 2 | -3 | -4 | 83* | -6 | 53 | 54*
